Reference: ChEMBL document CHEMBL4680235, “Structure-based discovery of novel 4-(2-fluorophenoxy)quinoline derivatives as c-Met inhibitors using isocyanide-involved multicomponent reactions” (Eur J Med Chem, 2020)

Experiments:
MKN-45 = test: Antiproliferative activity against human MKN-45 cells assessed as reduction in cell viability measured after 72 hrs by MTT assay; conditions: MKN-45, 72 h
MDA-MB-231 [1] = test: Antiproliferative activity against human MDA-MB-231 cells assessed as reduction in cell viability measured after 72 hrs by MTT assay; conditions: MDA-MB-231, 72 h
HT-29 [2] = test: Antiproliferative activity against human HT-29 cells assessed as reduction in cell viability measured after 72 hrs by MTT assay; conditions: HT-29, 72 h
NCI-H460 [3] = test: Antiproliferative activity against human NCI-H460 cells assessed as reduction in cell viability measured after 72 hrs by MTT assay; conditions: NCI-H460, 72 h
[4] = target: Hepatocyte growth factor receptor (Homo sapiens, UniProt P08581); test: Inhibition of c-MET (unknown origin) using poly (Glu, Tyr) 4:1 as substrate measured after 30 mins by HTRF assay
[5] = target: Macrophage-stimulating protein receptor (Homo sapiens, UniProt Q04912); test: Inhibition of Ron (unknown origin)
Summary of the method: (§1)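 HTRF kinase assay with purified kinase protein on preloaded poly(Glu,Tyr) 4:1 substrate, 20 mg/mL. ATP at 10 mM (solution added) in buffer of 50 mM HEPES pH 7.0 with DTT, MgCl₂, MnCl₂ and 0.1% NaN₃. Compounds diluted in 1% DMSO. Reaction ran 30 min at 25 °C. Percent inhibition computed against no-enzyme (min) and full-activity (max) wells. IC50 taken from the inhibition curves.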

NCI-H460 [6] = test: Antiproliferative activity against human NCI-H460 cells assessed as reduction in cell viability hrs by MTT assay; type: functional, cell-based; conditions: TDE = time-dependent effect
HT-29 [7] = test: Potency index, ratio of foretinib IC50 to test compound IC50 for antiproliferative activity against human HT-29 cells; type: functional
[8] = target: Vascular endothelial growth factor receptor 3 (Homo sapiens, UniProt P35916); test: Inhibition of Flt4 (unknown origin); summary of the method: as §1
MDA-MB-231 [9] = test: Potency index, ratio of foretinib IC50 to test compound IC50 for antiproliferative activity against human MDA-MB-231 cells; type: functional
[10] = target: Vascular endothelial growth factor receptor 2 (Homo sapiens, UniProt P35968); test: Inhibition of VEGFR2 (unknown origin)
[11] = target: T1, Receptor-type tyrosine-protein kinase FLT3 (Homo sapiens, UniProt P36888); test: Inhibition of FLT3 (unknown origin)
T1 sequence (P36888 whole entry): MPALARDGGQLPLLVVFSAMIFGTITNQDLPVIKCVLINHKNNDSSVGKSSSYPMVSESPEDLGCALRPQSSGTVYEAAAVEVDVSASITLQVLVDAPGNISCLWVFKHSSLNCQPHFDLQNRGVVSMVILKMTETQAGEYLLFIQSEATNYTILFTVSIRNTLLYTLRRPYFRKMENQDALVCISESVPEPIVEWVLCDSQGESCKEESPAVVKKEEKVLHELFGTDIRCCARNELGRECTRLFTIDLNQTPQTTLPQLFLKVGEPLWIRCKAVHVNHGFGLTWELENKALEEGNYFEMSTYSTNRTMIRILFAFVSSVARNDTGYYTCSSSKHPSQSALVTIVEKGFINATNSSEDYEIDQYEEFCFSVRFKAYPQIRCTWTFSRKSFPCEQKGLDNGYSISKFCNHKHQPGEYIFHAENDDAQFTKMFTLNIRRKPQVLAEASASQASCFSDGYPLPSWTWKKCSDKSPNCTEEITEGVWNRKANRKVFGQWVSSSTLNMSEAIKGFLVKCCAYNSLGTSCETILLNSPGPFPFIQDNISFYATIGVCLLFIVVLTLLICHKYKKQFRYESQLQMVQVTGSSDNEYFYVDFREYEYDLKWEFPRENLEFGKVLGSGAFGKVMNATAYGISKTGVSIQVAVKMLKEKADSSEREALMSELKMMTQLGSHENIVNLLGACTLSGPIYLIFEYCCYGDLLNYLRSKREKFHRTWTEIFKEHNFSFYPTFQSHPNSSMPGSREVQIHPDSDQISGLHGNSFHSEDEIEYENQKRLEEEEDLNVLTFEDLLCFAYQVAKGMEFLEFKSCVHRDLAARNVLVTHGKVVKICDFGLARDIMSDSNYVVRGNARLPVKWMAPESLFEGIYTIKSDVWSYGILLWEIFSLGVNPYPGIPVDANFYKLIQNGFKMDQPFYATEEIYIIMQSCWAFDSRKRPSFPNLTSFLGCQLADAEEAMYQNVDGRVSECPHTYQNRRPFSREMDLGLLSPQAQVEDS

NCI-H460 [12] = test: Potency index, ratio of foretinib IC50 to test compound IC50 for antiproliferative activity against human NCI-H460 cells; type: functional
[13] = target: Epidermal growth factor receptor (Homo sapiens, UniProt P00533); test: Inhibition of EGFR (unknown origin); summary of the method: as §1
[14] = target: Mast/stem cell growth factor receptor Kit (Homo sapiens, UniProt P10721); test: Inhibition of c-Kit (unknown origin); summary of the method: as §1
Mast/stem cell growth factor receptor Kit, sequence (P10721 whole entry): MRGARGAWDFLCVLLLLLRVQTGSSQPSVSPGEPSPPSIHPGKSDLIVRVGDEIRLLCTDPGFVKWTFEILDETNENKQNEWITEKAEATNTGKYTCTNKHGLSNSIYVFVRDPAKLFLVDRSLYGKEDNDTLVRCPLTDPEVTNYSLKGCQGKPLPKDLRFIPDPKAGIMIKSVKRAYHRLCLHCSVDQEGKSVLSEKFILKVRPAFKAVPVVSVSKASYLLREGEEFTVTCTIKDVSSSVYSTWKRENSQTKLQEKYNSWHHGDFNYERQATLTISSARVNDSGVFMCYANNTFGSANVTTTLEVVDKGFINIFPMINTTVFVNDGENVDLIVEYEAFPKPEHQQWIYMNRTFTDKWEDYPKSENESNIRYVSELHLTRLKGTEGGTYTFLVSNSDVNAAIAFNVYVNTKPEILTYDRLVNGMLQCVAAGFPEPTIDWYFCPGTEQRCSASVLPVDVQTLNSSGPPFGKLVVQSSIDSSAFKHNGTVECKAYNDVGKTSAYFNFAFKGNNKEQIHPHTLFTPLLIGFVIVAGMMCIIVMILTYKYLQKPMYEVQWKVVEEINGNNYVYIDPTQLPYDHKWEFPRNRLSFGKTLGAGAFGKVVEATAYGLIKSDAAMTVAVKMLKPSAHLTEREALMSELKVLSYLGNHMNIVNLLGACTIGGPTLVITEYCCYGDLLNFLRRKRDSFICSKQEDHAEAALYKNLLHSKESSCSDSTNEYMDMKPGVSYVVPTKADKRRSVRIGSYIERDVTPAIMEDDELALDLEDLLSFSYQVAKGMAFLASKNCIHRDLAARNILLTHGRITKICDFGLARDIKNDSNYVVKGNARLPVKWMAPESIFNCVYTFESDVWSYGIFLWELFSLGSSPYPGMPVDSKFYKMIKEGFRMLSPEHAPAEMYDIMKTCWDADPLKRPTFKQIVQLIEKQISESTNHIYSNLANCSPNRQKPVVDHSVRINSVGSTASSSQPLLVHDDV

Hepatocyte growth factor receptor, sequence (P08581 whole entry): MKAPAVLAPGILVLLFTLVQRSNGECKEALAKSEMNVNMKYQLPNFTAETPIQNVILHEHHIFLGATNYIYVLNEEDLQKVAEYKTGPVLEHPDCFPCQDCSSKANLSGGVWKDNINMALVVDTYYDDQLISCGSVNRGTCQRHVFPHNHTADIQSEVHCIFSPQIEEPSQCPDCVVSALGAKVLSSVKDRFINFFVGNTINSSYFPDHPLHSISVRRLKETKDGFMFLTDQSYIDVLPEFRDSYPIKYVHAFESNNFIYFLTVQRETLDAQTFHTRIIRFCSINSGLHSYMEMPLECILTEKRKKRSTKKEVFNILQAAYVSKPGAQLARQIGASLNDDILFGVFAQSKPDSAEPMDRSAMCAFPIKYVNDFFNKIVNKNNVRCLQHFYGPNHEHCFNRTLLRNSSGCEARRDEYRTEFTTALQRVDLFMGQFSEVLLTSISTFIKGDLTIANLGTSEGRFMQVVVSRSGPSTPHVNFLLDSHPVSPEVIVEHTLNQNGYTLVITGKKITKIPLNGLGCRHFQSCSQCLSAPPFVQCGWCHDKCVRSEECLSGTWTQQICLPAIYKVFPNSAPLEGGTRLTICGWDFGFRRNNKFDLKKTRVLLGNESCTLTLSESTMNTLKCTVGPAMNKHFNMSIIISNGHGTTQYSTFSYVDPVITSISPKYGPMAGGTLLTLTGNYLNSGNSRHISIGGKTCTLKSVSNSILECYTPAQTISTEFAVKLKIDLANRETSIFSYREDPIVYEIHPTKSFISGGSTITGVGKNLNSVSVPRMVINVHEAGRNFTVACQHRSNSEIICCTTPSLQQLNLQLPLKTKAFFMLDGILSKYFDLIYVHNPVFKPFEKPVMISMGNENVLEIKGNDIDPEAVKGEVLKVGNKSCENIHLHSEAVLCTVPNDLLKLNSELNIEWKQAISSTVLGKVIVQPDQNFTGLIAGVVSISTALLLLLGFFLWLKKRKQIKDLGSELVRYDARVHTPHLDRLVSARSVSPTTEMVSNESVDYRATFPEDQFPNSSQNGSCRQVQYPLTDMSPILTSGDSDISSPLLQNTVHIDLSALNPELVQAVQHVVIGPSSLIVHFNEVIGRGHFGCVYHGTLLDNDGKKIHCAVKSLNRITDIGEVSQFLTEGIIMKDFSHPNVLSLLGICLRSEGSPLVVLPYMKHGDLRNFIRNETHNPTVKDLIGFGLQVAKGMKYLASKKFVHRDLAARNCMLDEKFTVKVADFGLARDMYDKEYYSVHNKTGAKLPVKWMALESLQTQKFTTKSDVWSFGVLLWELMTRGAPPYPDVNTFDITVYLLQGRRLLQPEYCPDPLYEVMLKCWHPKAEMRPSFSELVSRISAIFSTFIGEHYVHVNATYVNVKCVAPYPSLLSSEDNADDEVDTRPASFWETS
Vascular endothelial growth factor receptor 2, sequence (P35968 whole entry): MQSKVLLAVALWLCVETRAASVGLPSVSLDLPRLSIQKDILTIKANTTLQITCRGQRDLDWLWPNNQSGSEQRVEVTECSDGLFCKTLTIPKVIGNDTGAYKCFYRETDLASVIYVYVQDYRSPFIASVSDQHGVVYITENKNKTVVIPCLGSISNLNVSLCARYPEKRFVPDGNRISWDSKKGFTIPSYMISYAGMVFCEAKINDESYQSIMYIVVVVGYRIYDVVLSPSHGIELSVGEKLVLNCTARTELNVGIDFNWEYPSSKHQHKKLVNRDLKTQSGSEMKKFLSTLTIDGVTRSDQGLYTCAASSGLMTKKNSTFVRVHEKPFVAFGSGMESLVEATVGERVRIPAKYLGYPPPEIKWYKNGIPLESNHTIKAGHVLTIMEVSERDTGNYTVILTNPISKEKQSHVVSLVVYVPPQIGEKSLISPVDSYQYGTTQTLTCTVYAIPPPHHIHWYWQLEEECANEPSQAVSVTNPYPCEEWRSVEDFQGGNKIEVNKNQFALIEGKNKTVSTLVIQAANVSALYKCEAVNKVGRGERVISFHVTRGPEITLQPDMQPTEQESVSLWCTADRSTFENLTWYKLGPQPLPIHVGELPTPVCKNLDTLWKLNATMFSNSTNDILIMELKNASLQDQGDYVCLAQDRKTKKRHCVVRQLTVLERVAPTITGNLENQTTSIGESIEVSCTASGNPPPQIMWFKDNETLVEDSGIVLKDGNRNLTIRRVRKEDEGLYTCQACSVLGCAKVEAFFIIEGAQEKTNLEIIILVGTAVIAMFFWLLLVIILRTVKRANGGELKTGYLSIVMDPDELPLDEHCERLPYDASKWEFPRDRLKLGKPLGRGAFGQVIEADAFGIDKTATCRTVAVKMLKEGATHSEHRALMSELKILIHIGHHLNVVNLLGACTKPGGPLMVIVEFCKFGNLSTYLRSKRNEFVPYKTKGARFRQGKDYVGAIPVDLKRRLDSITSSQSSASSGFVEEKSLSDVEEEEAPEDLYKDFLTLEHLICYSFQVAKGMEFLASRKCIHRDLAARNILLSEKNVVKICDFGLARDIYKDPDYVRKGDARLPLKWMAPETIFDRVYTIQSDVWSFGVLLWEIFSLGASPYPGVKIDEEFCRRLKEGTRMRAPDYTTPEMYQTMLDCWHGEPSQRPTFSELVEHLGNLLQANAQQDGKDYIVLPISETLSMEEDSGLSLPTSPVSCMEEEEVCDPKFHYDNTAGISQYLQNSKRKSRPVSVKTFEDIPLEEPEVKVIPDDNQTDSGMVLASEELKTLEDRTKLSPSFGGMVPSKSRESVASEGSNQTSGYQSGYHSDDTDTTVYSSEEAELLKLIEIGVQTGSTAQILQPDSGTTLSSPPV
Vascular endothelial growth factor receptor 3, sequence (P35916 whole entry): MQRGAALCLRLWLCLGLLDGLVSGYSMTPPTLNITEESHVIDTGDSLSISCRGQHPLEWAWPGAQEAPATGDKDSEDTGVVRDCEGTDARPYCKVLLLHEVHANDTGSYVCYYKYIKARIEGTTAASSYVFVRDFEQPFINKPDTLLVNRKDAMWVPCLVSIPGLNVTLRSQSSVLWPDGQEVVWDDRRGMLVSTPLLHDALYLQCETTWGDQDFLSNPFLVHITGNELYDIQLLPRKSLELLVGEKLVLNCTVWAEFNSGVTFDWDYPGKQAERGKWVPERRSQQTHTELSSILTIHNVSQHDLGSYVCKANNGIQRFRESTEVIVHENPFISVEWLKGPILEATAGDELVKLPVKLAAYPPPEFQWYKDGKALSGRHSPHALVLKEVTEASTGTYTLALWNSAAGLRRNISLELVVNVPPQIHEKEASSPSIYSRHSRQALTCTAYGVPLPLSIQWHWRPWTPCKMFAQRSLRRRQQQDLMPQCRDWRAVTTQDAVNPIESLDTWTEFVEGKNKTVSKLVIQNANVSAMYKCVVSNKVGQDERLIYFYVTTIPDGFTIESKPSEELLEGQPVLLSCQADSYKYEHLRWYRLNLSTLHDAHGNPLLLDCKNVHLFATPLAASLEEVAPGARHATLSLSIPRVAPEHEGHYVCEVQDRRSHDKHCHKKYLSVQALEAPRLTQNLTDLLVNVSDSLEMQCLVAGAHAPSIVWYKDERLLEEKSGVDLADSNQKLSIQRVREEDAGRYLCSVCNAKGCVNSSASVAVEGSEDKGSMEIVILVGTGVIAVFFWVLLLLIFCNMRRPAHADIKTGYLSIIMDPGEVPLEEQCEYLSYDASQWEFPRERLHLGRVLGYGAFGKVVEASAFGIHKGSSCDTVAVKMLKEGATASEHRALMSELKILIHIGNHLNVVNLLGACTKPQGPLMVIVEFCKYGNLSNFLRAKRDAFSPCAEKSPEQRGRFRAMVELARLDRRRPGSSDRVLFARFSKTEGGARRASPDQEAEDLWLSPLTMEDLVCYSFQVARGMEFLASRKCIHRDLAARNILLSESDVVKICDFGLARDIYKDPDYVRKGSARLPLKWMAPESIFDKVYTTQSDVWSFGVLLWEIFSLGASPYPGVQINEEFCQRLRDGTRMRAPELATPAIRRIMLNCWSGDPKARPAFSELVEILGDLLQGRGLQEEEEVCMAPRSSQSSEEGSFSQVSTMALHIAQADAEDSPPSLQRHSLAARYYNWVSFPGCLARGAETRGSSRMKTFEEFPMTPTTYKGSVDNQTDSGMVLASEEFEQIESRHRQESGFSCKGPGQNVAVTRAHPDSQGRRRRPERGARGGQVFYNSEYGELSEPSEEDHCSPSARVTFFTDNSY

IC50 (MKN-45) [nM]	IC50 (MDA-MB-231 [1]) [nM]	IC50 (HT-29 [2]) [nM]	IC50 (NCI-H460 [3]) [nM]	SMILES	also measured
380	440	240	210	COc1cc2nccc(Oc3ccc(NC(=O)C(OC(=O)c4ccccc4F)C(C)(C)C)cc3F)c2cc1OC (stereo unspecified)	–
1870	2480	1240	890	CCCC(OC(=O)c1ccccc1)C(=O)Nc1ccc(Oc2ccnc3cc(OC)c(OC)cc23)c(F)c1 (stereo unspecified)	–
560	650	450	400	COc1cc2nccc(Oc3ccc(NC(=O)C(OC(=O)c4ccccc4)C(C)(C)C)cc3F)c2cc1OC (stereo unspecified)	–
1120	1560	900	780	COc1cc2nccc(Oc3ccc(NC(=O)C(OC(=O)c4ccc(Cl)c(Cl)c4)C(C)(C)C)cc3F)c2cc1OC (stereo unspecified)	–
3950	4450	2450	2060	COc1cc2nccc(Oc3ccc(NC(=O)C(OC(=O)c4ccc(C(C)(C)C)cc4)C(C)(C)C)cc3F)c2cc1OC (stereo unspecified)	–
750	900	560	480	COc1cc2nccc(Oc3ccc(NC(=O)C(OC(=O)c4ccc(Br)cc4)C(C)(C)C)cc3F)c2cc1OC (stereo unspecified)	–
600	860	390	310	COc1cc2nccc(Oc3ccc(NC(=O)C(OC(=O)c4cccc(Cl)c4)C(C)(C)C)cc3F)c2cc1OC (stereo unspecified)	–
1860	2580	1540	1250	COc1ccc(C(=O)OC(C(=O)Nc2ccc(Oc3ccnc4cc(OC)c(OC)cc34)c(F)c2)C(C)(C)C)cc1 (stereo unspecified)	–
1700	1890	1260	960	COc1cc2nccc(Oc3ccc(NC(=O)C(OC(=O)c4cccs4)C(C)(C)C)cc3F)c2cc1OC (stereo unspecified)	–
–	–	25600	22400	COc1cc2nccc(Oc3ccc(NC(=O)C(OC(=O)c4ccccc4)c4ccccc4)cc3F)c2cc1OC (stereo unspecified)	–
20500	18000	15600	10300	COc1cc2nccc(Oc3ccc(NC(=O)C(OC(=O)c4ccccc4)C4CCCCC4)cc3F)c2cc1OC (stereo unspecified)	–
–	–	–	–	COc1cc2nccc(Oc3ccc(NC(=O)[C@H](OC(=O)c4ccc(F)cc4)C(C)(C)C)cc3F)c2cc1OC	IC50 [4]: 2.56 nM
7520	8870	6210	6420	COc1ccc(N(C(=O)c2ccc(F)cc2)C(C(=O)Nc2ccc(Oc3ccnc4cc(OC)c(OC)cc34)c(F)c2)C(C)(C)C)cc1OC (stereo unspecified)	–
460	760	290	220	COc1cc2nccc(Oc3ccc(NC(=O)C(OC(=O)c4ccccc4Cl)C(C)(C)C)cc3F)c2cc1OC (stereo unspecified)	–
6390	8240	4020	2460	COc1cc2nccc(Oc3ccc(NC(=O)C(C)OC(=O)c4cccs4)cc3F)c2cc1OC (stereo unspecified)	–
1580	1700	1450	1300	COc1cc2nccc(Oc3ccc(NC(=O)C(N(C(=O)c4ccc(F)cc4)C(C)(C)C)C(C)(C)C)cc3F)c2cc1OC (stereo unspecified)	–
260	420	200	140	COc1cc2nccc(Oc3ccc(NC(=O)C(OC(=O)c4ccc(F)cc4)C(C)(C)C)cc3F)c2cc1OC (racemic)	IC50 [5]: 18.6 nM; Activity (NCI-H460 [6]): Tde; Ratio IC50 (HT-29 [7]): 1.3; IC50 [8]: 540 nM; IC50 [4]: 2.43 nM; Ratio IC50 (MDA-MB-231 [9]): 1.6; IC50 [10]: 295 nM; IC50 [11]: 6.15 nM; Ratio IC50 (NCI-H460 [12]): 1.7; IC50 [13]: > 10 µM; IC50 [14]: 4.42 nM

IC50 (MKN-45) [nM]	IC50 (MDA-MB-231 [1]) [nM]	IC50 (HT-29 [2]) [nM]	IC50 (NCI-H460 [3]) [nM]	SMILES	also measured
–	3560	2960	2680	COc1cc2nccc(Oc3ccc(NC(=O)C(OC(=O)c4ccco4)C(C)(C)C)cc3F)c2cc1OC (stereo unspecified)	–
680	860	520	470	CCCCN(C(=O)c1ccc(F)cc1)C(C(=O)Nc1ccc(Oc2ccnc3cc(OC)c(OC)cc23)c(F)c1)C(C)(C)C (stereo unspecified)	–
2870	3520	2160	1840	COc1cc2nccc(Oc3ccc(NC(=O)C(OC(=O)c4ccc(C(F)(F)F)cc4)C(C)(C)C)cc3F)c2cc1OC (stereo unspecified)	–
11500	14000	9270	11600	COc1cc2nccc(Oc3ccc(NC(=O)C(OC(=O)C4CCCC4)C(C)(C)C)cc3F)c2cc1OC (stereo unspecified)	–
15600	13300	11600	9430	COc1cc2nccc(Oc3ccc(NC(=O)C(C)OC(=O)c4ccc5ccccc5c4)cc3F)c2cc1OC (stereo unspecified)	–
6650	8480	5350	4340	COc1cc2nccc(Oc3ccc(NC(=O)C(N(C(=O)c4ccc(F)cc4)C4CCCCC4)C(C)(C)C)cc3F)c2cc1OC (stereo unspecified)	–
11500	14000	9270	7560	COc1cc2nccc(Oc3ccc(NC(=O)C(N(C(=O)c4ccc(F)cc4)c4ccccc4)C(C)(C)C)cc3F)c2cc1OC (stereo unspecified)	–
320	480	240	200	COc1cc2nccc(Oc3ccc(NC(=O)C(OC(=O)c4ccc(Cl)cc4)C(C)(C)C)cc3F)c2cc1OC (stereo unspecified)	–
1080	1420	850	780	COc1cc2nccc(Oc3ccc(NC(=O)C(OC(=O)c4ccc(C)cc4)C(C)(C)C)cc3F)c2cc1OC (stereo unspecified)	–
28200	–	24600	15200	COc1cc2nccc(Oc3ccc(NC(=O)C(C)OC(=O)C4CCCC4)cc3F)c2cc1OC (stereo unspecified)	–
540	490	300	260	COc1cc2nccc(Oc3ccc(NC(=O)C(OC(=O)c4cccc(F)c4)C(C)(C)C)cc3F)c2cc1OC (stereo unspecified)	–
3870	4920	3030	2700	COc1cc2nccc(Oc3ccc(NC(=O)C(OC(=O)c4cc(OC)c(OC)c(OC)c4)C(C)(C)C)cc3F)c2cc1OC (stereo unspecified)	–
2390	3210	1920	1290	COc1cc2nccc(Oc3ccc(NC(=O)C(C)OC(=O)c4ccccc4)cc3F)c2cc1OC (stereo unspecified)	–
–	6750	4380	3340	COc1cc2nccc(Oc3ccc(NC(=O)C(OC(=O)c4ccc5ccccc5c4)C(C)(C)C)cc3F)c2cc1OC (stereo unspecified)	–
–	–	–	–	COc1cc2nccc(Oc3ccc(NC(=O)[C@@H](OC(=O)c4ccc(F)cc4)C(C)(C)C)cc3F)c2cc1OC	IC50 [4]: 2.49 nM
12400	14800	10200	8420	COc1cc2nccc(Oc3ccc(NC(=O)C(N(C(=O)c4ccc(F)cc4)c4ccc(F)cc4)C(C)(C)C)cc3F)c2cc1OC (stereo unspecified)	–
650	960	440	380	COc1cc2nccc(Oc3ccc(NC(=O)C(NC(=O)c4ccc(F)cc4)C(C)(C)C)cc3F)c2cc1OC (stereo unspecified)	–
